Data set [1] concerns the target 72 kDa type IV collagenase (Homo sapiens, UniProt P08253). Nature of the data set: Inhibitory activity against human gelatinase A (matrix metalloprotease-2 MMP2).
Data set [2] has as its target Matrix metalloproteinase-9 (Homo sapiens, UniProt P14780). Nature of the data set: Inhibitory activity against human gelatinase B (Matrix metalloprotease-9).
A short description of data set [3]: Maximum plasma concentration (Cmax) after p.o. administration of 200 mg/kg in mice. It is filed as ADME, organism-based. Set-up: dose 200 mg/kg, route oral. To be noted: mouse, po. A digest of the protocol:
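Single 200 mg/kg oral dose in mice, given in 0.5% methyl cellulose. Blood drawn at various time points. Plasma drug extracted with CH3CN and quantified by reverse-phase C18 HPLC using a CH3CN gradient with 0.1% TFA. Peak plasma level taken as Cmax.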

Some results are limits rather than exact numbers.

Matrix metalloproteinase-9, sequence (P14780 whole entry): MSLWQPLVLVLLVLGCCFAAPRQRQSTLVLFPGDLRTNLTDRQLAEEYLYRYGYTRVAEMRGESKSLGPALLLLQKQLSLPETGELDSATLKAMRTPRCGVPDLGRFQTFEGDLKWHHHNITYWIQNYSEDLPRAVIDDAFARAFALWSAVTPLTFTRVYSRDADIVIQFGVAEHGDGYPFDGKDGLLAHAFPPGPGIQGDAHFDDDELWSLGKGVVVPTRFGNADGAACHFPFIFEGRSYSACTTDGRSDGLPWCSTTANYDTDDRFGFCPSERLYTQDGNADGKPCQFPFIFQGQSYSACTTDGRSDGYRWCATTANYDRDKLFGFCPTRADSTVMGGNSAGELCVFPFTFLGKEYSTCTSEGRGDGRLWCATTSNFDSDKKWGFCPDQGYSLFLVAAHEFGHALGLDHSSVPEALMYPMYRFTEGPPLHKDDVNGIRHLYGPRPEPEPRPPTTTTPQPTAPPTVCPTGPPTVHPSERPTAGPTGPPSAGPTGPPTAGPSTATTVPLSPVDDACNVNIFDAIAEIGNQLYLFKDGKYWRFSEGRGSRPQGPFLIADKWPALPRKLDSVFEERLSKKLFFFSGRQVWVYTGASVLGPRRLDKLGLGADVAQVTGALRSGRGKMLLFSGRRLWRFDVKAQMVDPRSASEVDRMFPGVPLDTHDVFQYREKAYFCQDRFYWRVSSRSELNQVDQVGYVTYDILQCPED
72 kDa type IV collagenase, sequence (P08253 whole entry): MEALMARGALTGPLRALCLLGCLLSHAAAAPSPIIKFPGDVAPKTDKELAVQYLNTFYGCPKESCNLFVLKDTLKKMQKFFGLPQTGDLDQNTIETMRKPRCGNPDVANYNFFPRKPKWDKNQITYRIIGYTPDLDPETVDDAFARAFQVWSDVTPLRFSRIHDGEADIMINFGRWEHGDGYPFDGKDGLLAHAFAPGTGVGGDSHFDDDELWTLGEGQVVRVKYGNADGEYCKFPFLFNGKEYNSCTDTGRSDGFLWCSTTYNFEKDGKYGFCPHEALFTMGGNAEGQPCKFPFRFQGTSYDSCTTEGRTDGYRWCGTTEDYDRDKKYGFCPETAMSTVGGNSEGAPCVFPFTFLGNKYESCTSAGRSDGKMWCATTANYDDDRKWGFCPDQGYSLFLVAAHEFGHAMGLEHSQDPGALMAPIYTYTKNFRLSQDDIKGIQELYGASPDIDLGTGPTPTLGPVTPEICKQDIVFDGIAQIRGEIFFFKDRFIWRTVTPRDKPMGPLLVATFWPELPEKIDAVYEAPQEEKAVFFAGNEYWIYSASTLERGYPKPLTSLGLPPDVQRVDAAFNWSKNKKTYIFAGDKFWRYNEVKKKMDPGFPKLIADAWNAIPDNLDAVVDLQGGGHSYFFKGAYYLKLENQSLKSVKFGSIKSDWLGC

As usually defined, the IC50 is the concentration that inhibits the measured activity by half. On to `COc1ccc(C#Cc2ccc(S(=O)(=O)N[C@H](Cc3ccccc3)C(=O)O)cc2)cc1`, for which the concentration for half-maximal inhibition (IC50) in data set [1] came to 1 µM; in data set [2], 7.8 µM.
Take `O=C(O)[C@@H](Cc1c[nH]c2ccccc12)NS(=O)(=O)c1ccc(Cc2ccccc2)cc1`: the values for the IC50 in data set [1] and in data set [2] were > 1 µM and > 10 µM, respectively.
As for `O=C(NO)[C@@H](Cc1c[nH]c2ccccc12)NS(=O)(=O)c1ccc(-c2ccccc2)cc1`, the IC50 was 0.0013 µM in data set [1] and 0.005 µM in data set [2].
Regarding `CC(C)[C@@H](NS(=O)(=O)c1ccc(NC(=O)c2ccccc2)cc1)C(=O)O`, the IC50 in data set [1] is 0.05 µM; in data set [2], 2.1 µM.
Take `O=C(O)[C@@H](Cc1c[nH]c2ccccc12)NS(=O)(=O)c1ccccc1`: the IC50 in data set [1] was > 1 µM; in data set [2], 3.4 µM.
The like results for `O=C(O)[C@@H](Cc1c[nH]c2ccccc12)NS(=O)(=O)c1ccc(C#Cc2ccccc2[N+](=O)[O-])s1` were, in that order, > 1 µM and 1.5 µM.
The like results for `O=C(O)[C@@H](Cc1c[nH]c2ccccc12)NS(=O)(=O)c1ccc(C#Cc2ccccc2)cc1` were, in that order, 0.05 µM and 0.24 µM.
For the molecule `O=C(N[C@H](Cc1ccccc1)C(=O)NO)c1ccc(-c2ccccc2)cc1`, the 50% inhibitory concentration (IC50) in data set [1] is > 1 µM; in data set [2], > 50 µM.
As a reminder, the Cmax is the peak of the concentration-time curve. For `COc1ccc(-c2ccc(S(=O)(=O)N[C@H](Cc3c[nH]c4ccccc34)C(=O)O)cc2)cc1`, the concentration in data set [3] peaked (Cmax) at 3.5 µM. Also, the IC50 is 0.0065 µM in data set [1] and 0.081 µM in data set [2].
`O=C(O)[C@@H](Cc1c[nH]c2ccccc12)NS(=O)(=O)c1ccc(Oc2ccccc2)cc1`: the results for the concentration for half-maximal inhibition (IC50) in data set [1] and in data set [2] were 0.05 µM and 0.25 µM, respectively.
For `O=C(O)[C@@H](Cc1c[nH]c2ccccc12)NS(=O)(=O)c1ccc2oc3ccccc3c2c1` the same measures were > 1 µM and > 10 µM.
`CC(C)[C@@H](NS(=O)(=O)c1ccc(Oc2ccccc2)cc1)C(=O)O` displayed a maximum concentration (Cmax) in data set [3] of 334 µM. Moreover, the half-maximal inhibitory concentration (IC50) is > 1 µM in data set [1] and 1.1 µM in data set [2].
Regarding `Cc1ccc(C(=O)Nc2ccc(S(=O)(=O)N[C@H](Cc3ccccc3)C(=O)O)cc2)cc1`, the half-maximal inhibitory concentration (IC50) in data set [1] was < 0.04 µM.
On to `O=C(O)[C@@H](Cc1c[nH]c2ccccc12)NS(=O)(=O)c1ccc(/N=N/c2ccccc2)cc1`, for which the IC50 is 0.05 µM in data set [1] and 0.35 µM in data set [2].
In data set [3], `CSc1ccc(C(=O)Nc2ccc(S(=O)(=O)N[C@@H](C(=O)O)C(C)C)cc2)cc1` displayed a peak concentration (Cmax) of 8.3 µM. Also, it took 0.0067 µM to reach half-maximal inhibition in data set [1] (IC50).
Take `CC(C)[C@@H](NS(=O)(=O)c1ccc(NC(=O)c2ccc([N+](=O)[O-])cc2)cc1)C(=O)O`: the IC50 in data set [1] is < 0.04 µM; in data set [2] it was 0.27 µM.
Molecule `COc1ccc(C#Cc2ccc(S(=O)(=O)N[C@H](Cc3ccccc3)C(=O)O)s2)cc1` returned a Cmax in data set [3] of 119 µM. In addition, the results for the concentration for half-maximal inhibition (IC50) in data set [1] and in data set [2] were 0.01 µM and 0.024 µM, respectively.
In data set [2], `O=C(NO)C(Cc1ccccc1)NS(=O)(=O)c1ccccc1` (configuration not stated) gave a 50% inhibitory concentration (IC50) of 1 µM.
On to `O=C(Nc1ccc(S(=O)(=O)N[C@H](Cc2c[nH]c3ccccc23)C(=O)O)cc1)c1ccccc1`, for which the IC50 in data set [1] is < 0.04 µM.
As for `O=C(O)c1ccc(C#Cc2ccc(S(=O)(=O)N[C@H](Cc3c[nH]c4ccccc34)C(=O)O)cc2)cc1`, the IC50 is > 1 µM in data set [1] and 8.8 µM in data set [2].
Consider `O=C(Nc1ccccc1)Nc1ccc(S(=O)(=O)N[C@H](Cc2c[nH]c3ccccc23)C(=O)O)cc1`, for which the IC50 was > 1 µM in data set [1] and > 10 µM in data set [2].
`COc1ccc(-c2ccc(S(=O)(=O)N[C@@H](C(=O)O)C(C)C)s2)cc1`: the concentration in data set [3] peaked (Cmax) at 97.5 µM. Also, the IC50 is 0.066 µM in data set [1] and 0.072 µM in data set [2].
For the molecule `Cc1ccc(C#Cc2ccc(S(=O)(=O)N[C@H](Cc3c[nH]c4ccccc34)C(=O)O)cc2)cc1`, the highest concentration (Cmax) in data set [3] came out at 10.8 µM. The IC50 in data set [1] stood at 0.034 µM; in data set [2], 0.016 µM.
As to `CC(C)[C@@H](NS(=O)(=O)c1ccc(-c2nnn(-c3ccccc3)n2)cc1)C(=O)O`, in data set [1], the IC50 is 0.13 µM.
As to `O=C(O)[C@@H](Cc1c[nH]c2ccccc12)NS(=O)(=O)c1ccc2ccccc2c1`, the figures for the concentration for half-maximal inhibition (IC50) in data set [1] and in data set [2] were > 1 µM and > 10 µM, respectively.
Turning to `Cc1ccc(C#Cc2ccc(S(=O)(=O)N[C@@H](C(=O)O)C(C)C)s2)cc1`, in data set [3], the highest level (Cmax) was 284 µM. Also, the half-inhibitory concentration (IC50) in data set [1] was 0.053 µM; in data set [2], 0.014 µM.
For `O=C(NO)[C@H](Cc1ccccc1)NS(=O)(=O)c1ccccc1`, the IC50 in data set [2] is > 1000 µM.
Consider `O=C(c1ccccc1)c1ccc(S(=O)(=O)N[C@H](Cc2c[nH]c3ccccc23)C(=O)O)cc1`, for which the values for the IC50 in data set [1] and in data set [2] were > 1 µM and > 10 µM, respectively.
For `O=C(NO)[C@@H](Cc1ccccc1)NS(=O)(=O)c1ccc(-c2ccccc2)cc1`, the peak level in data set [3] (Cmax) was 2.5 µM. For the same molecule, the half-maximal inhibitory concentration (IC50) in data set [1] came out at 0.017 µM.
`O=C(O)[C@@H](Cc1c[nH]c2ccccc12)NS(=O)(=O)c1ccc(-c2nnn(-c3ccc(Br)cc3)n2)cc1`: the maximum concentration (Cmax) in data set [3] came out at 2.5 µM. In data set [1], this molecule showed an IC50 of 0.0083 µM.
Take `O=C(NO)[C@@H](Cc1ccccc1)NS(=O)(=O)c1ccccc1`: it took 0.73 µM to reach half-maximal inhibition in data set [2] (IC50).
As to `COc1ccc(-n2nnc(-c3ccc(S(=O)(=O)N[C@H](Cc4c[nH]c5ccccc45)C(=O)O)cc3)n2)cc1`, in data set [3], the highest concentration (Cmax) was determined as 2.1 µM. In data set [1], this molecule gave an IC50 of 0.013 µM.
With `Cc1ccc(C#Cc2ccc(S(=O)(=O)N[C@@H](C(=O)O)C(C)C)cc2)cc1`, the IC50 was > 1 µM in data set [1] and 1.2 µM in data set [2].
In data set [3], `O=C(O)[C@@H](Cc1ccccc1)NS(=O)(=O)c1ccc(-c2nnn(-c3ccccc3)n2)cc1` had a Cmax of 12.1 µM. Further, the figures for the IC50 in data set [1] and in data set [2] were 0.11 µM and 0.58 µM, respectively.
Consider `O=C(O)[C@@H](Cc1ccccc1)NS(=O)(=O)c1ccc(-c2nnn(-c3ccc(C4CCCCC4)cc3)n2)cc1`, for which, in data set [1], the IC50 was determined as 0.28 µM.
In data set [3], `Cc1ccc(-n2nnc(-c3ccc(S(=O)(=O)N[C@H](Cc4ccccc4)C(=O)O)cc3)n2)cc1` yielded a maximum concentration (Cmax) of 1.2 µM. Moreover, the IC50 in data set [1] is < 0.2 µM.
In the case of `O=C(Nc1ccc(S(=O)(=O)N[C@H](Cc2ccccc2)C(=O)O)cc1)c1ccccc1`, the IC50 in data set [1] was < 1 µM.
Turning to `COc1ccc(-c2ccc(S(=O)(=O)N[C@@H](C(=O)O)C(C)C)cc2)cc1`, the Cmax in data set [3] was determined as 89.9 µM. The half-inhibitory concentration (IC50) in data set [1] is < 0.1 µM; in data set [2], 0.04 µM.
As for `COc1cccc(-c2ccc(S(=O)(=O)N[C@H](Cc3c[nH]c4ccccc34)C(=O)O)cc2)c1`, the figures for the IC50 in data set [1] and in data set [2] were 1 µM and 1.1 µM, respectively.
`O=C(O)[C@@H](Cc1c[nH]c2ccccc12)NS(=O)(=O)c1ccc(C#Cc2ccc([N+](=O)[O-])cc2)s1`: the concentration for half-maximal inhibition (IC50) in data set [2] came out at 0.023 µM.
With `O=C(Nc1ccccc1)c1ccc(S(=O)(=O)N[C@H](Cc2c[nH]c3ccccc23)C(=O)O)cc1`, the IC50 was > 1 µM in data set [1] and > 10 µM in data set [2].
In data set [3], `O=C(O)[C@@H](Cc1c[nH]c2ccccc12)NS(=O)(=O)c1ccc(-c2ccccc2)cc1` came in with a Cmax of 34.3 µM. Moreover, the IC50 in data set [1] was 0.053 µM; in data set [2] it was 0.18 µM.
For the molecule `O=C(O)[C@H](Cc1ccccc1)NS(=O)(=O)c1ccc(-c2ccccc2)cc1`, the IC50 in data set [2] was determined as 0.8 µM.
In data set [3], `CC(C)[C@@H](NS(=O)(=O)c1ccc(Oc2ccccc2)cc1)C(=O)NO` returned a Cmax of 5.8 µM. The half-maximal inhibitory concentration (IC50) in data set [1] was 0.002 µM; in data set [2] it was 0.00054 µM.
In turn, `O=C(O)[C@@H](Cc1ccccc1)NS(=O)(=O)c1ccc(-c2ccccc2)cc1` had a peak concentration (Cmax) in data set [3] of 291 µM. Half-maximal inhibition in data set [1] (IC50) required 0.31 µM.
For the molecule `O=C(N[C@H](Cc1ccccc1)C(=O)O)c1ccc(-c2ccccc2)cc1`, the IC50 is > 1 µM in data set [1] and > 50 µM in data set [2].
